In ChEMBL document CHEMBL1143000, “Application of the phosphoramidate ProTide approach to 4'-azidouridine confers sub-micromolar potency versus hepatitis C virus on an inactive nucleoside” (J Med Chem, 2007):
pEC50, pIC50: −log10 of the molar value.

How the values were obtained:
[1] = Cytotoxicity against in 2209-23 cells by WST assay; assay type: cell-based; conditions: human
Method in brief: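 Cell viability read by WST assay in 2209-23 replicon cells (Huh-7 derived, stably carrying a genotype 1b bicistronic HCV replicon). CC50 is the concentration that reduces cell viability by 50%.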

[2] = system: Hepatitis C virus; assay: Inhibition of HCV RNA replication in 2209-23 cells transfected with bicistronic HCV replicon; assay type: functional, Hepacivirus hominis
Method in brief: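 Huh-7-derived 2209-23 cells stably carry a bicistronic genotype 1b HCV replicon with a renilla luciferase reporter. Replication is read as luciferase signal. EC50 is the concentration that reduces HCV replication by 50%.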

[3] = Inhibition of HCV NS5B570-Con1 RNA polymerase; design: species or system Hepacivirus hominis
Method in brief: (§1)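 Recombinant HCV genotype 1b NS5B truncated at residue 570, from strain Con1 or strain BK. RNA synthesis was run primer-independently on HCV genome-derived cIRES RNA template. Read-out was incorporation of radiolabeled UMP into acid-insoluble RNA product.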

[4] = Inhibition of HCV NS5B570n-BK RNA polymerase; design: species or system Hepacivirus hominis; method in brief: as §1

| SMILES | CC50 [1] [µM] | pEC50 ([2]; Hepatitis C virus) | pIC50 [3] | pIC50 [4] | pEC50 [2] |
| --- | --- | --- | --- | --- | --- |
| CCOC(=O)CN(C)P(=O)(OC[C@@]1(N=[N+]=[N-])O[C@@H](n2ccc(=O)[nH]c2=O)[C@@H](O)[C@H]1O)Oc1ccccc1 (some centres not stated) | > 100 | < 4.00 |  |  |  |
| C[C@H](NP(=O)(OC[C@@]1(N=[N+]=[N-])O[C@@H](n2ccc(=O)[nH]c2=O)[C@@H](O)[C@H]1O)Oc1ccccc1)C(=O)OCc1ccccc1 (some centres not stated) | > 100 | 6.21 |  |  |  |
| CC(C)(NP(=O)(OC[C@@]1(N=[N+]=[N-])O[C@@H](n2ccc(=O)[nH]c2=O)[C@@H](O)[C@H]1O)Oc1ccccc1)C(=O)OCc1ccccc1 (some centres not stated) | > 100 | 5.47 |  |  |  |
| [N-]=[N+]=N[C@]1(COP(=O)(NCC(=O)OCc2ccccc2)Oc2ccccc2)O[C@@H](n2ccc(=O)[nH]c2=O)[C@@H](O)[C@H]1O (some centres not stated) | > 100 | 5.80 |  |  |  |
| CCC(C)OC(=O)[C@H](C)NP(=O)(OC[C@@]1(N=[N+]=[N-])O[C@@H](n2ccc(=O)[nH]c2=O)[C@@H](O)[C@H]1O)Oc1ccccc1 (some centres not stated) | > 100 | 6.20 |  |  |  |
| [N-]=[N+]=N[C@]1(COP(=O)(O)OP(=O)(O)OP(=O)(O)O)O[C@@H](n2ccc(=O)[nH]c2=O)[C@@H](O)[C@H]1O |  |  | 6.66 | 6.64 |  |
| CCOC(=O)[C@H](C)NP(=O)(OC[C@@]1(N=[N+]=[N-])O[C@@H](n2ccc(=O)[nH]c2=O)[C@@H](O)[C@H]1O)Oc1ccccc1 (some centres not stated) | > 100 | 5.89 |  |  |  |
| CCOC(=O)[C@H](Cc1ccccc1)NP(=O)(OC[C@@]1(N=[N+]=[N-])O[C@@H](n2ccc(=O)[nH]c2=O)[C@@H](O)[C@H]1O)Oc1ccccc1 (some centres not stated) | > 100 | 5.86 |  |  |  |
| CC(C)OC(=O)[C@H](C)NP(=O)(OC[C@@]1(N=[N+]=[N-])O[C@@H](n2ccc(=O)[nH]c2=O)[C@@H](O)[C@H]1O)Oc1ccccc1 (some centres not stated) | > 100 | 6.11 |  |  |  |
| CCOC(=O)[C@H](CCSC)NP(=O)(OC[C@@]1(N=[N+]=[N-])O[C@@H](n2ccc(=O)[nH]c2=O)[C@@H](O)[C@H]1O)Oc1ccccc1 (some centres not stated) | > 100 | 4.85 |  |  |  |
| CCOC(=O)CCNP(=O)(OC[C@@]1(N=[N+]=[N-])O[C@@H](n2ccc(=O)[nH]c2=O)[C@@H](O)[C@H]1O)Oc1ccccc1 (some centres not stated) | > 100 | < 4.00 |  |  |  |
| C[C@@H](NP(=O)(OC[C@@]1(N=[N+]=[N-])O[C@@H](n2ccc(=O)[nH]c2=O)[C@@H](O)[C@H]1O)Oc1ccccc1)C(=O)OCc1ccccc1 (some centres not stated) | > 100 | 5.92 |  |  |  |
| CCCCOC(=O)[C@H](C)NP(=O)(OC[C@@]1(N=[N+]=[N-])O[C@@H](n2ccc(=O)[nH]c2=O)[C@@H](O)[C@H]1O)Oc1ccccc1 (some centres not stated) | > 100 | 5.92 |  |  |  |
| C[C@H](NP(=O)(OC[C@@]1(N=[N+]=[N-])O[C@@H](n2ccc(=O)[nH]c2=O)[C@@H](O)[C@H]1O)Oc1cccc2ccccc12)C(=O)OCc1ccccc1 (some centres not stated) [listing 1 of 3 here] | > 100 | 6.37 |  |  |  |
| C[C@H](NP(=O)(OC[C@@]1(N=[N+]=[N-])O[C@@H](n2ccc(=O)[nH]c2=O)[C@@H](O)[C@H]1O)Oc1cccc2ccccc12)C(=O)OCc1ccccc1 (some centres not stated) [listing 2 of 3 here] |  |  |  |  | 6.41 |
| CCOC(=O)C(C)(C)NP(=O)(OC[C@@]1(N=[N+]=[N-])O[C@@H](n2ccc(=O)[nH]c2=O)[C@@H](O)[C@H]1O)Oc1ccccc1 (some centres not stated) | > 100 | 4.99 |  |  |  |
| CCOC(=O)[C@@H]1CCCN1P(=O)(OC[C@@]1(N=[N+]=[N-])O[C@@H](n2ccc(=O)[nH]c2=O)[C@@H](O)[C@H]1O)Oc1ccccc1 (some centres not stated) | > 100 | 5.22 |  |  |  |
| C[C@H](NP(=O)(OC[C@@]1(N=[N+]=[N-])O[C@@H](n2ccc(=O)[nH]c2=O)[C@@H](O)[C@H]1O)Oc1cccc2ccccc12)C(=O)OCc1ccccc1 (some centres not stated) [listing 3 of 3 here] |  |  |  |  | 6.66 |
| COC(=O)[C@H](C)NP(=O)(OC[C@@]1(N=[N+]=[N-])O[C@@H](n2ccc(=O)[nH]c2=O)[C@@H](O)[C@H]1O)Oc1ccccc1 (some centres not stated) | > 100 | 5.51 |  |  |  |
| CC(C)[C@H](NP(=O)(OC[C@@]1(N=[N+]=[N-])O[C@@H](n2ccc(=O)[nH]c2=O)[C@@H](O)[C@H]1O)Oc1ccccc1)C(=O)OCc1ccccc1 (some centres not stated) | > 100 | > 4.00 |  |  |  |
| CCOC(=O)C1(NP(=O)(OC[C@@]2(N=[N+]=[N-])O[C@@H](n3ccc(=O)[nH]c3=O)[C@@H](O)[C@H]2O)Oc2ccccc2)CCCC1 (some centres not stated) | > 100 | < 4.00 |  |  |  |
| [N-]=[N+]=N[C@]1(COP(=O)(N[C@@H](Cc2ccccc2)C(=O)OCc2ccccc2)Oc2ccccc2)O[C@@H](n2ccc(=O)[nH]c2=O)[C@@H](O)[C@H]1O (some centres not stated) | > 100 | > 4.00 |  |  |  |
| [N-]=[N+]=N[C@]1(COP(=O)(O)OP(=O)(O)OP(=O)(O)O)O[C@@H](n2ccc(N)nc2=O)[C@@H](O)[C@H]1O |  |  | 6.49 | 6.54 |  |
| [N-]=[N+]=N[C@]1(CO)O[C@@H](n2ccc(=O)[nH]c2=O)[C@@H](O)[C@H]1O | > 100 | < 4.00 |  |  |  |
| CCOC(=O)[C@H](CC(C)C)NP(=O)(OC[C@@]1(N=[N+]=[N-])O[C@@H](n2ccc(=O)[nH]c2=O)[C@@H](O)[C@H]1O)Oc1ccccc1 (some centres not stated) | > 100 | 5.64 |  |  |  |
| C[C@H](NP(=O)(OC[C@@]1(N=[N+]=[N-])O[C@@H](n2ccc(=O)[nH]c2=O)[C@@H](O)[C@H]1O)Oc1ccccc1)C(=O)OC(C)(C)C (some centres not stated) | > 100 | 5.29 |  |  |  |
| [N-]=[N+]=N[C@]1(COP(=O)(NC2(C(=O)OCc3ccccc3)CCCC2)Oc2ccccc2)O[C@@H](n2ccc(=O)[nH]c2=O)[C@@H](O)[C@H]1O (some centres not stated) | > 100 | > 4.00 |  |  |  |
